# ChEMBL document CHEMBL4732074, “Design and synthesis of novel fluorescently labeled analogs of vemurafenib targeting MKK4” (Eur J Med Chem, 2021)
# Biological target: T1, Dual specificity mitogen-activated protein kinase kinase 4 (Homo sapiens) (UniProt P45985)
# T1 sequence (whole entry): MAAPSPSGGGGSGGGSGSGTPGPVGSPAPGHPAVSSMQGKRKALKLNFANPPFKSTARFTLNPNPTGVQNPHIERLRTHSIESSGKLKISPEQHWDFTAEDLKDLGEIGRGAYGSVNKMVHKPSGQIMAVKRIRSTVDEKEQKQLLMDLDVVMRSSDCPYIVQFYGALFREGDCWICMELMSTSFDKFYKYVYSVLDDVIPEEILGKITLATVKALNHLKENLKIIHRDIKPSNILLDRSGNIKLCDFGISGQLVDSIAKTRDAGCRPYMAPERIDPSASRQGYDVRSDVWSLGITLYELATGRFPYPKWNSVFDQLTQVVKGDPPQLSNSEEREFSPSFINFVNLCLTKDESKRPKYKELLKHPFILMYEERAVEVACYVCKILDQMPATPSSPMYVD
# Assay: Inhibition of wild-type human partial length MKK4 (S84 to D399 residues) expressed in mammalian expression system assessed as residual activity at 100 nM by KINOMEscan method relative to control
# Method in brief: (§1)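 DiscoverX KINOMEscan binding assay: the compound at 100 nM competes with an immobilised ligand for kinase binding. Read-out is POC (percentage of control), where lower values mean stronger binding.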
row,SMILES,Activity [%]
1,CN(C)c1ccc2c(-c3ccc(C(=O)NCC(=O)Nc4ccc(-c5cnc6[nH]cc(C(=O)c7c(F)ccc(NS(=O)(=O)Cc8ccccc8)c7F)c6c5)cn4)cc3C(=O)[O-])c3ccc(=[N+](C)C)cc-3oc2c1,6.6
2,CCCS(=O)(=O)Nc1ccc(F)c(C(=O)c2ccc3[nH]c4ncc(-c5ccc(NC(=O)CNC(=O)c6ccc(-c7c8ccc(=[N+](C)C)cc-8oc8cc(N(C)C)ccc78)c(C(=O)[O-])c6)cc5)cc4c3c2)c1F,13
3,CCCS(=O)(=O)Nc1ccc(F)c(C(=O)c2c[nH]c3ncccc23)c1F,14
4,CCCS(=O)(=O)Nc1ccc(F)c(C(=O)c2ccc3[nH]c4ncc(-c5ccc(C(=O)NCCCCCNC(=O)c6ccc(-c7c8ccc(=[N+](C)C)cc-8oc8cc(N(C)C)ccc78)c(C(=O)[O-])c6)cc5)cc4c3c2)c1F,32
5,CCCS(=O)(=O)Nc1ccc(F)c(C(=O)c2ccc3[nH]c4ncc(-c5ccc(C(=O)NCCCCCCNC(=O)c6ccc(-c7c8ccc(=[N+](C)C)cc-8oc8cc(N(C)C)ccc78)c(C(=O)[O-])c6)nc5)cc4c3c2)c1F,4.8
6,CCCS(=O)(=O)Nc1ccc(F)c(C(=O)c2c[nH]c3ncc(-c4ccc(NC(=O)CCCCNC(=O)c5ccc(-c6c7ccc(=[N+](C)C)cc-7oc7cc(N(C)C)ccc67)c(C(=O)[O-])c5)nc4)cc23)c1F,57
7,CCCS(=O)(=O)Nc1ccc(F)c(C(=O)c2ccc3[nH]c4ncc(-c5ccc(C(=O)NCCCCNC(=O)c6ccc(-c7c8ccc(=[N+](C)C)cc-8oc8cc(N(C)C)ccc78)c(C(=O)[O-])c6)cc5)cc4c3c2)c1F,4.3
8,CCCS(=O)(=O)Nc1ccc(F)c(C(=O)c2ccc3[nH]c4ncc(-c5ccc(C(=O)NCCCNC(=O)c6ccc(-c7c8ccc(=[N+](C)C)cc-8oc8cc(N(C)C)ccc78)c(C(=O)[O-])c6)nc5)cc4c3c2)c1F,4.5
9,CCCS(=O)(=O)Nc1ccc(F)c(C(=O)c2ccc3[nH]c4ncc(-c5cnc(C(=O)NCCCCNC(=O)c6ccc(-c7c8ccc(=[N+](C)C)cc-8oc8cc(N(C)C)ccc78)c(C(=O)[O-])c6)nc5)cc4c3c2)c1F,9.3
10,CCCS(=O)(=O)Nc1ccc(F)c(C(=O)c2ccc3[nH]c4ncc(-c5ccc(C(=O)NCCCNC(=O)c6ccc(-c7c8ccc(=[N+](C)C)cc-8oc8cc(N(C)C)ccc78)c(C(=O)[O-])c6)cc5)cc4c3c2)c1F,13
11,CCCS(=O)(=O)Nc1ccc(F)c(C(=O)c2ccc3[nH]c4ncc(-c5ccc(C(=O)NCCCCCCNC(=O)c6ccc(-c7c8ccc(=[N+](C)C)cc-8oc8cc(N(C)C)ccc78)c(C(=O)[O-])c6)cc5)cc4c3c2)c1F,6.6
12,CCCS(=O)(=O)Nc1ccc(F)c(C(=O)c2ccc3[nH]c4ncc(-c5ccc(C(=O)NCCCCNC(=O)c6ccc(-c7c8ccc(=[N+](C)C)cc-8oc8cc(N(C)C)ccc78)c(C(=O)[O-])c6)nc5)cc4c3c2)c1F,1.3
13,CCCS(=O)(=O)Nc1ccc(F)c(C(=O)c2c[nH]c3ncc(-c4ccc(NC(=O)CNC(=O)c5ccc(-c6c7ccc(=[N+](C)C)cc-7oc7cc(N(C)C)ccc67)c(C(=O)[O-])c5)cc4)cc23)c1F,11
14,CN(C)c1ccc2c(-c3ccc(C(=O)NCCCCC(=O)Nc4ccc(-c5cnc6[nH]cc(C(=O)c7c(F)ccc(NS(=O)(=O)Cc8ccccc8)c7F)c6c5)cn4)cc3C(=O)[O-])c3ccc(=[N+](C)C)cc-3oc2c1,13
15,CCCS(=O)(=O)Nc1ccc(F)c(C(=O)c2c[nH]c3ncc(-c4ccc(NC(=O)CNC(=O)c5ccc(-c6c7ccc(=[N+](C)C)cc-7oc7cc(N(C)C)ccc67)c(C(=O)[O-])c5)nc4)cc23)c1F,8.4
16,CCCS(=O)(=O)Nc1ccc(F)c(C(=O)c2ccc3[nH]c4ncc(-c5ccc(C(=O)NCCNC(=O)c6ccc(-c7c8ccc(=[N+](C)C)cc-8oc8cc(N(C)C)ccc78)c(C(=O)[O-])c6)cc5)cc4c3c2)c1F,19
17,CCCS(=O)(=O)Nc1ccc(F)c(C(=O)c2c[nH]c3ncc(-c4ccc(NC(=O)CNC(=O)OC(C)(C)C)cc4)cc23)c1F,9.2

# Biological target: T1, Dual specificity mitogen-activated protein kinase kinase 4 (Homo sapiens)
# Assay: Inhibition of wild-type human partial length MKK4 (S84 to D399 residues) expressed in mammalian expression system assessed as residual activity at 30 nM by KINOMEscan method relative to control
# Method in brief: (§2)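 KINOMEscan competition binding against an immobilised ligand, run at the lower compound concentrations named in each line. Binding is reported as percentage of control (POC), with low POC indicating high affinity.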
row,SMILES,Activity [%]
1,CCCS(=O)(=O)Nc1ccc(F)c(C(=O)c2ccc3[nH]c4ncc(-c5ccc(C(=O)NCCCCNC(=O)c6ccc(-c7c8ccc(=[N+](C)C)cc-8oc8cc(N(C)C)ccc78)c(C(=O)[O-])c6)nc5)cc4c3c2)c1F,4.1

# Biological target: T1, Dual specificity mitogen-activated protein kinase kinase 4 (Homo sapiens)
# Assay: Inhibition of wild-type human partial length MKK4 (S84 to D399 residues) expressed in mammalian expression system assessed as residual activity at 10 nM by KINOMEscan method relative to control
# Method in brief: as §2
row,SMILES,Activity [%]
1,CCCS(=O)(=O)Nc1ccc(F)c(C(=O)c2ccc3[nH]c4ncc(-c5ccc(C(=O)NCCCCNC(=O)c6ccc(-c7c8ccc(=[N+](C)C)cc-8oc8cc(N(C)C)ccc78)c(C(=O)[O-])c6)nc5)cc4c3c2)c1F,18

# Biological target: Serine/threonine-protein kinase B-raf (Homo sapiens) (UniProt P15056)
# Assay: Inhibition of BRAF (unknown origin) assessed as assessed as residual activity relative to control
# Method in brief: as §1
# Chain of Serine/threonine-protein kinase B-raf (Homo sapiens) (P15056 whole entry): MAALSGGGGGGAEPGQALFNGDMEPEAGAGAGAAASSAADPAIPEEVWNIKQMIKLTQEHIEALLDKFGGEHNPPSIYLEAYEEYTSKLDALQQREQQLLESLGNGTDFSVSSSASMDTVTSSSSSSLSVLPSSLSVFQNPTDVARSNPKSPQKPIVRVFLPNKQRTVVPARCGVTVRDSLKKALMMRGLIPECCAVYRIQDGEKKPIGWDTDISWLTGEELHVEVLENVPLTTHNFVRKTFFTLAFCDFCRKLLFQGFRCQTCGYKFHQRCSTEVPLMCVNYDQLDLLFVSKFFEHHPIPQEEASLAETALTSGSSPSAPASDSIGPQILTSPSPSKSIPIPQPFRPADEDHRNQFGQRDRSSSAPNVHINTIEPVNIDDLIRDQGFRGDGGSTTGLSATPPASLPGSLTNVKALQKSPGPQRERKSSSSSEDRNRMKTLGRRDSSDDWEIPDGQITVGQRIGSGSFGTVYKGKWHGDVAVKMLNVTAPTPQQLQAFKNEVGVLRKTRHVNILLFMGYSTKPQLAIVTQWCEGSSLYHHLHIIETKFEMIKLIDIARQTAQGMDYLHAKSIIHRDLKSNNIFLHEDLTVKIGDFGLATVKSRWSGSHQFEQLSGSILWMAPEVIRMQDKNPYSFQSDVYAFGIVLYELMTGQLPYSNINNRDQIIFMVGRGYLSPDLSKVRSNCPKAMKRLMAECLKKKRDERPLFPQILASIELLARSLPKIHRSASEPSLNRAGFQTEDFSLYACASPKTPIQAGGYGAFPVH
row,SMILES,Activity [%]
1,CCCS(=O)(=O)Nc1ccc(F)c(C(=O)c2ccc3[nH]c4ncc(-c5ccc(C(=O)NCCCCNC(=O)c6ccc(-c7c8ccc(=[N+](C)C)cc-8oc8cc(N(C)C)ccc78)c(C(=O)[O-])c6)nc5)cc4c3c2)c1F,92
